Test results from article PMC7591087 (Drug Design, Development and Therapy, 2020).
Like-named read-outs stand apart in the source and are kept apart here.

How the values were obtained:
[1] = Steady-state pharmacokinetics; assay type: in vivo; conditions: human, plasma, oral
Outline: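 Crossover design in healthy males: 5 mg, 30 mg, or both test compounds orally once daily for 7 days, fasted, with 7-day washouts. A validated LC-MS/MS assay measured parent drugs and metabolites, and steady-state Tmax was taken directly from observed data. Analysis covered 34 completers.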

[2] = Safety and tolerability assessment; assay type: in vivo, human
Outline: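 Healthy males in a randomized, open-label, six-sequence, three-period crossover took one test compound at 5 mg, another at 30 mg, or both together, orally once daily for 7 days with 150 mL water while fasted, with 7-day washouts. Investigators monitored vital signs, physical exam, clinical labs, 12-lead ECG and adverse events, coding events with MedDRA 19.0. Analysis covered 35 subjects dosed at least once.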

[3] = repeated once-daily administrations in healthy subjects, NCT00961025; cited from earlier work
[4] = tested on: CYP enzymes; conditions: in vitro studies; cited from earlier work
[5] = once-daily oral administration; cited from earlier work
[6] = tested on: CYP enzyme; conditions: in vivo; cited from earlier work
[7] = number of subjects who reported ADRs (the number of ADRs), N=35

For `CC(C)(C)OC[C@@H]1C(=O)NCCN1C(=O)C[C@H](N)Cc1cc(F)c(F)cc1F` [Evogliptin], the Tmax ([1]; 5 mg) was 4.5 h, the “ADR: Diarrhoea” value [2, 7] was 1 (1) and the “ADR: Dyspepsia” value [2, 7] was 1 (1). The “ADR: Headache” value [2, 7] was 1 (1), the “ADR: Lip blister” value [2, 7] was 1 (1) and the “ADR: Muscle twitching” value [2, 7] was 1 (1). For the same compound, the “ADR: Musculoskeletal stiffness” value [2, 7] was 1 (1), the “ADR: Oropharyngeal swelling” value [2, 7] was 1 (1) and the “ADR: Vomiting” value [2, 7] was 1 (1). For the same compound, the “terminal half-life (t1/2)” value [3] was 33 to 39 h, the “time to reach a maximum plasma concentration (Tmax)” value [3] was 4 to 5 h and the “induction or inhibition of CYP enzymes” value [4] was “does not induce or inhibit CYP enzymes”.

For `CCc1ccc(CCOc2ccc(CC3SC(=O)NC3=O)cc2)nc1` (stereo not drawn) [Pioglitazone], the Tmax [1] was 3 h, the Tmax ([1]; 30 mg) was 2 h and the “number of AEs reported” value ([2]; all adverse events after each treatment, 35 subjects) was 3 AEs. For the same compound, the “ADR: Amylase increased” value [2, 7] was 1 (1), the Tmax [5] was “about 2 hours” and the “CYP enzyme induction or inhibition” value [6] was “No clinically significant CYP enzyme induction or inhibition”.
